Screening results from PubChem.
Statin myotox sup = protects C2C12 myotubes from simvastatin toxicity; ATP luminescence, 48 h; scaled: DMSO 0, geranylgeraniol control 100; rescue of ATP level, % at 7.49 µM; hit rate 0.78% among 330,000; AID 602340;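 active = mean ATP rescue above about 67%, or every replicate alone reaching that limit, limit read from the data, passing the limit was not always enough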;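 also: myotubes were challenged with 10 µM simvastatin during compound exposure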
FN deposit inh = fibronectin deposition inhibition. inhibition, % at 12.6 µM. hit rate 0.086% among 350,000. AH1F fibroblasts, Alexa488-fibronectin deposition fluorescence, overnight;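 active = mean inhibition across replicates of 30% or more, regardless of how many single replicates reach that level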;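 also: positive control wells lacked labelled fibronectin entirely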
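Assay system: AH1F fibroblasts assembling fluorescent fibronectin matrix; Amount: 10000 AH1F cells per well; Buffer or medium: DMEM, 2% serum; Probe or stimulus: Alexa488-fibronectin, 24 nM final in well; Doses: single compound dose, delivered by pin transfer; Incubation: 1 h adhesion, overnight exposure; Measured by: fluorescence 485/525 nm; Read-out: fibronectin deposition inhibition.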
SIRT5 inh = inhibitors of human sirtuin-5 desuccinylase. Q9NXA8. Purified SirT5, succinyl-peptide AMC, trypsin-coupled fluorescence. inhibition, % at 15 µM. hit rate 1.1% among 330,000; in the data active = inhibition above about 15%
Target sequence (Q9NXA8 whole entry, looked up): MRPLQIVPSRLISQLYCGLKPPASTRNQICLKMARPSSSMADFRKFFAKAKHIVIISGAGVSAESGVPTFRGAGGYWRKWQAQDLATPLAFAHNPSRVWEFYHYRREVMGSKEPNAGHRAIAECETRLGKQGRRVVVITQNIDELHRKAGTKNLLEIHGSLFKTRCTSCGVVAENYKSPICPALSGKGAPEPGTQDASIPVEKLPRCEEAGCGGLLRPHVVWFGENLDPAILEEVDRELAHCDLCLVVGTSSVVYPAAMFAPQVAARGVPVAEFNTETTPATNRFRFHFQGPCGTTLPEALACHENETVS
FGF22 binding = binders of recombinant human FGF22 by thermal shift | Q9HCT0 | SYPRO orange fluorescence; percent of sucrose octasulfate shift, DMSO zero | activity (Tm shift, normalised), % at 9.99 µM | hit rate 1.5% among 340,000;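 active = mean Tm shift, scaled 0 neutral to 100 positive control, at about 1.3% or above, every replicate too, limit read from the data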
Target sequence (Q9HCT0 whole entry, looked up): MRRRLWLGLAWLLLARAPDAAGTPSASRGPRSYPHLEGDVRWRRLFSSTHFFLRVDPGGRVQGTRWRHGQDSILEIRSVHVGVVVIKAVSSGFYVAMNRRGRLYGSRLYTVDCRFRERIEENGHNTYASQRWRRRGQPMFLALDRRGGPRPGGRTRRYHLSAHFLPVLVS
rRNA inh HTS = inhibits bacterial ribosomal RNA function over humanized ribosomes; GFP signal change (wild-type ribosome), % (test concentration not listed); AID 720706; E. coli WT GFP vs humanized-ribosome RFP mutants, fluorescence, 24 h; active compounds read low; DMSO median 0, no signal -100; hit rate 1.6% among 350,000;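 active = significant combined selectivity score with lowered wild-type GFP, culture density cut under 30%, mutant RFP and density less affected; inactive = any of these conditions unmet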
E-selectin induc = induces E-selectin expression in human endothelial cells; activation, % at 7.58 µM; hit rate 0.37% among 260,000; HUVEC E-selectin immunofluorescence imaging; normalized: neutral wells 0, TNF-alpha wells 100;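 active = mean E-selectin-positive cell signal at least 10% of the positive control, reached in at least 60% of replicates, without over 20% cell loss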
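System: HUVEC, human umbilical vein endothelial cells; quantity: 3,000 cells/well; buffer or medium: EGM-2 medium, gelatin-coated wells; dosing: single-point compound dose; detection: immunofluorescence imaging; evaluation: % PE-positive cells; benchmarks: TNF-alpha, DMSO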
Numbers without * were called inactive; . = no result given. In the library only some 4% were active in any assay of this set; here they are far more common.

SMILES	Statin myotox sup	FN deposit inh	SIRT5 inh	FGF22 binding	rRNA inh HTS	E-selectin induc
COc1ccc(NC(=O)N(C)C[C@H]2Oc3ncc(-c4ccc(C#N)cc4)cc3C(=O)N([C@H](C)CO)C[C@H]2C)cc1	5.6	.	-2.2	0.0	-0.6	-0.2
Cc1ccc(/C=N/c2sc3c(c2C#N)CCC3)s1	119.7*	.	.	.	.	.
O=C(Nc1ccc(F)cc1)c1cccnc1N1CCCCC1	39.4	.	-7.0	0.4	6.2	.
COc1ccccc1NC(=O)N(C)C[C@H]1OCc2ccccc2-c2c(n(C)c3ccccc23)C(=O)N([C@@H](C)CO)C[C@@H]1C	.	-14.7	-3.9	-0.6	-4.0	-0.5
CCOc1ccc(NS(=O)(=O)c2ccc(-c3coc(C)n3)cc2)cc1	2.4	6.2	-0.4	0.0	-0.6	.
O=C(Cc1c(F)cccc1Cl)OCC(=O)N1CCN(c2ccccc2)CC1	6.5	-3.5	-3.2	0.1	-21.5*	.
CC(C)c1nc(SCC(=O)c2ccc(F)cc2)c2ccccc2n1	.	-5.7	-0.9	43.1*	-9.9	-3.2
COc1ccc(C2(O)CN(c3ccc(C)cc3)C3=[N+]2CCCC3)cc1 (configuration not stated)	.	-5.3	-1.1	43.1*	-19.4	.
COc1ccc(NC(=O)Nc2ccc(CC(=O)O)cc2)cc1	4.2	1.0	-2.3	43.1*	19.6	0.6
O=C(COC(=O)CNC(=O)c1ccccc1Cl)NC1CC1	-0.3	-1.5	-0.4	-0.1	9.9	-0.4
C[C@@H]1CN([C@@H](C)CO)C(=O)Cc2cc(NS(=O)(=O)c3cccs3)ccc2O[C@H]1CN(C)Cc1ccc(C(F)(F)F)cc1	-32.6	.	16.0*	-0.5	-3.6	-4.9
COc1cc(C(=O)N(Cc2cccnc2)Cc2cc3cc4c(cc3[nH]c2=O)OCCO4)cc(OC)c1OC	-1.1	-3.4	.	.	.	.
O=C(CSc1ncc(-c2ccccc2)[nH]1)Nc1ccccc1	3.0	.	0.5	-0.1	-32.2*	.
CCn1c(SCC(=O)Nc2ccc(S(=O)(=O)Nc3ccccn3)cc2)nnc1-c1ccncc1	94.7*	.	.	.	.	.
COC(=O)c1ccc(=O)c2nc3/c(=C/O)c(O)cc(=O)c3[nH]c12	11.6	.	20.1*	-0.1	-13.5	.
O=C(O)[C@H]1CCCC[C@H]1C(=O)Nc1ccc(S(=O)(=O)N2CCCCC2)cc1	5.5	2.9	-3.4	0.1	1.1	0.1
O=C(CNCc1ccccn1)Nc1cc(C(F)(F)F)ccc1N1CCOCC1	3.3	-1.2	17.3*	0.2	-4.1	5.2
Cc1[nH]nc(-c2ccc(O)cc2O)c1Oc1ccccc1	6.1	-2.2	-1.3	0.1	-12.9*	.
O=C(O)CSCC(=O)Nc1ccc(Br)c(C(F)(F)F)c1	6.5	-3.8	82.0*	0.0	-2.9	-0.1
COc1ccc(S(=O)(=O)N2CCOCC2)cc1NC(=O)c1cccc(-n2cccc2)c1	32.4	-2.4	1.1	-1.3	-2.3	.
O=C(Nc1ccc2c(c1)OCO2)N[C@H]1CC[C@H](CC(=O)N2CCN(c3ccccc3)CC2)O[C@@H]1CO	-3.7	14.4	-0.2	0.1	0.6	0.3
Cn1c(N)c(C(=O)COC(=O)c2cccc(S(=O)(=O)NCc3ccccc3)c2)c(=O)n(C)c1=O	6.4	-0.5	1.2	0.5	-49.7	8.5
CO[C@@H]1CN(C)C(=O)c2cc(NC(=O)C3CCC3)ccc2OC[C@H](C)NC[C@H]1C	3.1	-5.5	-0.6	0.1	2.1	0.0
COc1ccc(OC)c(-c2cc(C(=O)NCCCn3ccnc3)no2)c1	160.9*	.	.	.	.	.
CCCCC1C(=O)N(c2ccccc2)N(c2ccc(O)cc2)C1=O (configuration not stated)	-130.1	-4.2	1.5	0.0	.	152.0*
SMILES	Statin myotox sup	FN deposit inh	SIRT5 inh	FGF22 binding	rRNA inh HTS	E-selectin induc
Cc1noc(C)c1NC(=O)Nc1cccc2c1O[C@@H](CN(C)S(=O)(=O)c1cccs1)[C@H](C)CN([C@H](C)CO)C2=O	-4.7	3.3	-3.5	0.1	-0.5	-0.1
COc1ccc(NC(=O)c2cccnc2N2CCCC2)cc1	8.9	.	18.8*	0.0	7.3	.
Cc1c(C)n2c(SCC(=O)Nc3ccc4c(c3)OCCO4)nnc2[nH]c1=O	.	2.9	-4.8	43.6*	-2.9	-2.9
O=C(NCC[C@@H]1CC[C@H](NC(=O)c2ccc3c(c2)OCO3)[C@@H](CO)O1)Nc1ccc(Cl)cc1	-3.9	-0.5	-0.7	-0.2	-39.2	-0.5
CN(Cc1ccccc1)C1=CC(=[N+]2CCCCC2)CC(C)(C)C1	-774.7	-9.0	3.0	-0.1	-51.5*	.
Cc1ccc(C(=O)N/N=C\C=C\c2ccc(Br)cc2)cn1	1.4	-1.4	-3.4	43.5*	6.5	.
COc1ccc(OC)c(NC(=O)c2nc(S(=O)(=O)Cc3ccccc3)ncc2Cl)c1	-58.2	56.0*	0.2	-0.4	-2.8	0.2
Cc1ccc(C)n1-c1ccc(C(=O)NCc2ccncc2)cc1	.	6.8	-6.6	44.0*	7.9	.
C[C@H]1CN([C@@H](C)CO)C(=O)c2cccc(NS(=O)(=O)c3ccccc3)c2O[C@H]1CN(C)Cc1ccc(Cl)c(Cl)c1	-8.7	.	-0.5	0.0	-4.4	-0.1
CNc1ccc(C2(O)C(=O)c3ccccc3C2=O)cc1	2.0	1.4	0.0	43.0*	.	.
O=C(COC(=O)c1ccco1)Nc1ccc2[nH]c(=O)[nH]c2c1	1.3	-25.5	-0.6	0.1	1.4	.
Cc1cccc(NC(=O)C2CCCCN2S(=O)(=O)c2ccccc2)c1C (configuration not stated)	0.5	-3.9	-1.0	0.0	-10.6	-0.1
C[C@@H]1CN([C@H](C)CO)S(=O)(=O)c2ccc(/C=C/c3ccccc3)cc2O[C@H]1CN(C)Cc1cccnc1	.	.	6.1	-0.5	-3.5	-0.2
C[C@H](O)C#Cc1cnc2c(c1)C(=O)N([C@@H](C)CO)C[C@H](C)[C@@H](CN(C)CC1CCCCC1)O2	-13.9	-7.9	-3.9	0.3	4.1	0.2
CCOc1ccc(C(C(=O)NCC2CCCO2)N(Cc2cccs2)C(=O)c2snc(C(N)=O)c2N)cc1 (configuration not stated)	-102.5	-1.9	25.2*	0.0	7.5	0.1
O=C(C[C@@H]1C[C@@H]2c3cc(NC(=O)C4CCOCC4)ccc3O[C@@H]2[C@H](CO)O1)NCCc1ccccc1	1.2	4.3	2.0	-0.5	2.4	0.3
CO[C@H]1CN(C)C(=O)c2cc(NC(=O)c3ccc4c(c3)OCO4)ccc2OC[C@@H](C)N(CC2CC2)C[C@H]1C	-1.8	.	-1.2	-0.5	1.1	-0.4
COc1ccccc1N1CCN(C(=O)CCC(=O)O)CC1	-5.4	-1.0	1.5	43.0*	7.6	.
